Experimental data taken from ChEMBL document CHEMBL3997851, “Design and Synthesis of Mercaptoacetamides as Potent, Selective, and Brain Permeable Histone Deacetylase 6 Inhibitors” (ACS Med Chem Lett, 2017).
Calls of active or inactive are those of the source. The calls are words filed in the database; no cut-off is given here.

Assays:
[1] = Half life in human liver microsomes in presence of NADPH; assay type: ADME, microsome
Procedure, shortened: (§1)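 Incubated in pooled liver microsomes (human or mouse as per line) with NADPH cofactor; all tests run in duplicate.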

[2] = Metabolic stability in mouse liver microsomes assessed as parent compound remaining at 60 mins in presence of NADPH; assay type: ADME, microsome; conditions: read-out: Stability; procedure, shortened: as §1
[3] = target: T1, Protein deacetylase HDAC6 (Homo sapiens) (UniProt Q9UBN7); experiment: Inhibition of HDAC6 in HEK293 cells assessed as induction of tubulin acetylation after 24 hrs by Western blot method; assay type: cell-based
T1 sequence (whole entry): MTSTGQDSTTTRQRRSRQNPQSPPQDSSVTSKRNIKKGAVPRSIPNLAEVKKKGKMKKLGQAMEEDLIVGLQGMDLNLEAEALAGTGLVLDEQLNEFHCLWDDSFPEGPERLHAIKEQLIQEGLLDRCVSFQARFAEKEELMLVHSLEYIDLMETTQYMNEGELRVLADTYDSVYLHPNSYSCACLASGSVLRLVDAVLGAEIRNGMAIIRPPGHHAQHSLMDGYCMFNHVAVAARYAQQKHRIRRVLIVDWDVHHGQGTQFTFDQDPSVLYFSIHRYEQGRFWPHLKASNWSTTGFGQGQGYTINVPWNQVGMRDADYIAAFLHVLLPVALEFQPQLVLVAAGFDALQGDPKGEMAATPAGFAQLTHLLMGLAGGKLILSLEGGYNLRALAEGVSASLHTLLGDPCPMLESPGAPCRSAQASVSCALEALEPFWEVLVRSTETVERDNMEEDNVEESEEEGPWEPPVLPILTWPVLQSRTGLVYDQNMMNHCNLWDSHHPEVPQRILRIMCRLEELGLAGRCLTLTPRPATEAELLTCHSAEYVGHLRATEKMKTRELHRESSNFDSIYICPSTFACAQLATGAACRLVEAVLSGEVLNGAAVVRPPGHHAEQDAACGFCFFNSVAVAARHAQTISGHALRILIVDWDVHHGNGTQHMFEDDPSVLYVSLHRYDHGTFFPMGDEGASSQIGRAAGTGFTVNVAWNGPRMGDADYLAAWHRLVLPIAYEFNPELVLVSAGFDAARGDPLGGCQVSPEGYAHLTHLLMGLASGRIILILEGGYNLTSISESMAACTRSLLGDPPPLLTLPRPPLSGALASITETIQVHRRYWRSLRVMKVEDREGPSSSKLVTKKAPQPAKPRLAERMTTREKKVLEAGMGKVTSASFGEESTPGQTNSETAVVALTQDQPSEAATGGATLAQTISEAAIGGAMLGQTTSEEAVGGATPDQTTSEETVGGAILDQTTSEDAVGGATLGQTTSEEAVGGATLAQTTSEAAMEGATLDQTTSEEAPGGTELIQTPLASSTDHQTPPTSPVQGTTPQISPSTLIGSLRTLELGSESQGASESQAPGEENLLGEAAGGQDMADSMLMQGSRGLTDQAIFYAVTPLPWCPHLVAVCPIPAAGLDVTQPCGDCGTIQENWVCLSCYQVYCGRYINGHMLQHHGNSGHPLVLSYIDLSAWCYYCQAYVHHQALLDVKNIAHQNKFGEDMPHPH
Procedure, shortened: (§2)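 HEK293 cells are treated with compound, and acetylated tubulin and histone H3 are detected by Western blot with GAPDH as loading control. Each blot carries a tubastatin 10 µM positive control and a DMSO or medium negative control.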

Histone deacetylase 1 [4] = target: T2, Histone deacetylase 1 (Homo sapiens, UniProt Q13547); experiment: Inhibition of HDAC1 in HEK293 cells assessed as increase in histone H3 acetylation at 5 uM after 24 hrs by Western blot method; assay type: cell-based; procedure, shortened: as §2
[5] = Metabolic stability in human liver microsomes assessed as parent compound remaining at 60 mins in presence of NADPH; assay type: ADME, microsome; conditions: read-out: Stability; procedure, shortened: as §1
[6] = Half life in mouse liver microsomes in presence of NADPH; assay type: ADME, microsome; procedure, shortened: as §1
Liver [7] = experiment: Prodrug conversion in human liver microsomes assessed as N-[5-(5,6-Dichloro-1H-indol-1-yl)pentyl]-2-mercaptoacetamide formation measured over 60 mins; assay type: ADME, microsome
Procedure, shortened: (§3)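 Disulfide prodrug incubated with pooled human or mouse liver microsomes, with the released free mercaptoacetamide measured over time. Percent released is taken as the measured thiol concentration divided by twice the initial prodrug concentration.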

Mus musculus = experiment: In vivo inhibition of HDAC6 in C57Bl/6J mouse assessed as increase in tubulin acetylation in cerebral cortex at 20 mg/kg, ip first dose administered in evening followed by second dose in next day morning measured 6 hrs post last dose by Western blot method relative to vehicle-treated control; assay type: functional; design: scale not given: the % may be the effect or the level left
Procedure, shortened: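 Mice (n=3) are dosed 20 mg/kg IP at 18:00, then dosed again at 20 mg/kg at 10:00 the next morning, and killed 6 h later. Cortex is taken for Western blot of acetyl-tubulin with GAPDH as loading control. Densitometric acetyl-tubulin/GAPDH ratio is expressed as % of vehicle-treated mice; significance is set at p<0.05.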

Liver [8] = experiment: Prodrug conversion in mouse liver microsomes assessed as N-[5-(5,6-Dichloro-1H-indol-1-yl)pentyl]-2-mercaptoacetamide formation measured over 60 mins; assay type: ADME, microsome; procedure, shortened: as §3
Homo sapiens = species: Homo sapiens; experiment: Selectivity ratio of IC50 for human HDAC1 to IC50 for human HDAC6
Procedure, shortened: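 HDAC1 and HDAC6 IC50s are each the mean of two experiments.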

[9] = target: T3, Protein deacetylase HDAC6 (Homo sapiens, UniProt Q9UBN7); experiment: Inhibition of human HDAC6 using RHKKAc as substrate by fluorescence assay
T3 sequence (Q9UBN7 whole entry): T1 sequence (whole entry)

Histone deacetylase 1 [10] = target: T2, Histone deacetylase 1; experiment: Inhibition of human HDAC1 using RHKKAc as substrate by fluorescence assay
Liver [11] = experiment: Prodrug conversion in human liver microsomes assessed as N-[4-[(5,7-Dichloroquinolin-8-yl)amino]butyl]-2-mercaptoacetamide formation measured over 60 mins; assay type: ADME, microsome; conditions: 1 h; procedure, shortened: as §3
Liver [12] = experiment: Prodrug conversion in mouse liver microsomes assessed as N-[4-[(5,7-Dichloroquinolin-8-yl)amino]butyl]-2-mercaptoacetamide formation measured over 60 mins; assay type: ADME, microsome; conditions: 1 h; procedure, shortened: as §3

T2 sequence (Q13547 whole entry): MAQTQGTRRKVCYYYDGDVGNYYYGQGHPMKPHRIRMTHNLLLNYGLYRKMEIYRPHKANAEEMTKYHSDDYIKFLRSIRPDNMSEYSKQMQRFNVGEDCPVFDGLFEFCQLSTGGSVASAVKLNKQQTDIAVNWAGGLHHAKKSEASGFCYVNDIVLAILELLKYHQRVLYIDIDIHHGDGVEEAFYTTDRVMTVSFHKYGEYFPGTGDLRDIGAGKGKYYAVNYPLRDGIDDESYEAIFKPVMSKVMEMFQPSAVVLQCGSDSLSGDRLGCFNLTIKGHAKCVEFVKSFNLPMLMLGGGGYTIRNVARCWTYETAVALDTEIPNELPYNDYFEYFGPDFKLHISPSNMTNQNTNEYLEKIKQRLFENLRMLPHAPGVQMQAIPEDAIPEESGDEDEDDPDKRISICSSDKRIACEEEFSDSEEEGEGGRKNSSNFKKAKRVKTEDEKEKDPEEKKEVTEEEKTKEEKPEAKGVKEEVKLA

half-life [1] [min]	remaining at 1 h [2] [%]	inhibition [3]	inhibition (Histone deacetylase 1 [4])	remaining at 1 h [5] [%]	half-life [6] [min]	Drug metabolism (Liver [7])	Drug metabolism (Liver [8])	Ratio IC50 (Homo sapiens)	IC50 [9] [nM]	IC50 (Histone deacetylase 1 [10]) [nM]	Drug metabolism (Liver [11])	Drug metabolism (Liver [12])	SMILES	Activity (Mus musculus) [%]
49.5	18.2	Dose-dependent effect	Active	40.5	24.8	Metabolite_Detected	Metabolite_Detected	–	–	–	–	–	O=C(CSSCC(=O)NCCCCCn1ccc2cc(Cl)c(Cl)cc21)NCCCCCn1ccc2cc(Cl)c(Cl)cc21	40
48.8	44.3	–	–	33.3	70	–	–	18	1570	28700	–	–	CC(C)c1cn(CCCCCCNC(=O)CS)c2cc(Cl)c(Cl)cc12	–
–	–	–	–	–	–	–	–	450	65.1	29300	–	–	O=C(CS)NCCCCCCn1ccc2cc(F)c(Cl)cc21	–
–	–	–	–	–	–	–	–	> 470	63.9	> 30000	–	–	O=C(CS)NCCCCCCn1ccc2cc(Cl)c(Cl)cc21	–
< 1	< 1	Dose-dependent effect	–	< 1	< 1	Metabolite_Detected	Metabolite_Detected	–	–	–	–	–	CC(C)C(=O)SCC(=O)NCCCCCn1ccc2cc(Cl)c(Cl)cc21	–
–	–	–	–	–	–	–	–	> 901	33.3	> 30000	–	–	O=C(CS)NCCCCCOc1c(Cl)cc(Cl)c2cccnc12	–
42.5	39.6	–	–	32.1	51	–	–	444	14.8	6570	–	–	O=C(CS)NCCCCCNc1c(Cl)cc(Cl)c2cccnc12	–
20.7	18.2	Dose-dependent effect	Active	8.5	25.9	–	–	–	–	–	Metabolite_Detected	Metabolite_Detected	O=C(CSSCC(=O)NCCCCNc1c(Cl)cc(Cl)c2cccnc12)NCCCCNc1c(Cl)cc(Cl)c2cccnc12	30
32.2	61.7	–	–	22.3	91.2	–	–	–	2.79	6880	–	–	O=C(CS)NCCCCNc1c(Cl)cc(Cl)c2cccnc12	–
–	–	–	–	–	–	–	–	–	534	–	–	–	O=C(CS)NCC(S)CCCn1ccc2cc(Cl)c(Cl)cc21 (stereo unspecified)	–
–	–	–	–	–	–	–	–	> 124	241	> 30000	–	–	O=C(CS)NCCCCCCn1cc(Cl)c2cc(Cl)c(Cl)cc21	–
35.2	29.5	Dose-dependent effect	–	25.3	41.3	–	–	657	11.4	7490	–	–	O=C(CS)NCCCCCn1ccc2cc(Cl)c(Cl)cc21	–
